Data from ChEMBL document CHEMBL4359823, “Switching on the activity of 1,5-diaryl-pyrrole derivatives against drug-resistant ESKAPE bacteria: Structure-activity relationships and mode of action studies” (Eur J Med Chem, 2019).
≈ marks a conversion by molar mass, not a printed value. Calls of active or inactive are those of the source. The rule behind the calls is not given here.

Legend:
Enterococcus faecalis [1] = test: Antibacterial activity against vancomycin resistant Enterococcus faecalis NCTC12201 measured after overnight incubation by microbroth dilution method; type: functional
How it was run: (§1)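 Microbroth dilution: DMSO stocks diluted in water, 2-fold series. Overnight TSB cultures back-diluted to OD 0.01 and mixed 1:1 with compound. Incubated overnight at 37 °C; MIC taken as lowest concentration without visible growth (<0.1 OD600). Run in duplicate; matching DMSO levels checked for effect on growth.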

Klebsiella pneumoniae [2] = test: Antibacterial activity against Klebsiella pneumoniae NCTC13368 measured after overnight incubation in presence of polymyxin B nonapeptide by microbroth dilution method; type: functional
HEK293 = test: Cytotoxicity again human HEK293 cells measured after 24 hrs by XTT assay; type: cell-based; conditions: HEK293, 24 h
How it was run: (§2)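 Cells were grown in EMEM with glutamine, 10% FBS and non-essential amino acids at 37 °C, 10% CO2. Seeding was 1 x 10^5 cells/mL (HEK293) or 4 x 10^4 cells/mL (HeLa), then 24 h adherence. Doubling compound dilutions were applied for 24 h. XTT/PMS was added for 4 h in the dark, with absorbance read at 450 nm. Untreated cells were the 100% control and water-treated cells the 0% control; IC50 was fitted.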

Enterococcus faecalis [3] = test: Antibacterial activity against vancomycin resistant Enterococcus faecalis NCTC12204 measured after overnight incubation by microbroth dilution method; type: functional; how it was run: as §1
Escherichia coli [4] = test: Antibacterial activity against Escherichia coli NCTC12923 measured after overnight incubation in presence of phenylalanine arginine beta-naphthylamide by microbroth dilution method; type: functional
How it was run: (§3)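 Microbroth dilution MIC. Compound DMSO stocks were diluted in water as a 2-fold series. Overnight TSB cultures were back-diluted to OD 0.01 and mixed 1:1 with compound. Plates were incubated overnight at 37 °C. MIC was the lowest concentration without visible growth (<0.1 OD600), run in duplicate.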

Acinetobacter baumannii [5] = test: Antibacterial activity against Acinetobacter baumannii ATCC 17978 measured after overnight incubation in presence of phenylalanine arginine beta-naphthylamide by microbroth dilution method; type: functional; how it was run: as §3
Pseudomonas aeruginosa [6] = test: Antibacterial activity against Pseudomonas aeruginosa NCTC13437 measured after overnight incubation in presence of phenylalanine arginine beta-naphthylamide by microbroth dilution method; type: functional; how it was run: as §3
Acinetobacter baumannii [7] = test: Antibacterial activity against Acinetobacter baumannii AYE measured after overnight incubation in presence of phenylalanine arginine beta-naphthylamide by microbroth dilution method; type: functional; how it was run: as §3
Staphylococcus aureus [8] = test: Antibacterial activity against methicillin sensitive Staphylococcus aureus NCTC 6571 measured after overnight incubation by microbroth dilution method; type: functional; how it was run: as §1
Escherichia coli [9] = test: Antibacterial activity against Escherichia coli NCTC12923 measured after overnight incubation by microbroth dilution method; type: functional; how it was run: as §3
DNA gyrase = DNA gyrase (Staphylococcus aureus, UniProt P0A0K8+P20831, S84L); test: Inhibition of Staphylococcus aureus DNA gyrase S84L mutant; type: protein-complex assay
Pseudomonas aeruginosa [10] = test: Antibacterial activity against Pseudomonas aeruginosa PAO1 measured after overnight incubation by microbroth dilution method; type: functional; how it was run: as §3
Klebsiella pneumoniae [11] = test: Antibacterial activity against Klebsiella pneumoniae M6 measured after overnight incubation in presence of phenylalanine arginine beta-naphthylamide by microbroth dilution method; type: functional; how it was run: as §3
Acinetobacter baumannii [12] = test: Antibacterial activity against Acinetobacter baumannii AYE measured after overnight incubation by microbroth dilution method; type: functional; how it was run: as §3
Staphylococcus aureus [13] = test: Antibacterial activity against Staphylococcus aureus NCTC13616 assessed as generation of drug resistance at 2 times MIC measured after 48 hrs by agar-based microbroth dilution method; type: functional
How it was run: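 Agar method: exponentially growing bacteria, in known numbers, plated on agar with doubling compound concentrations at and above the MIC; incubated 48 hours. Colonies growing above the MIC were picked and re-tested by microbroth MIC for raised resistance. Resistance frequency reported at 2xMIC.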

Pseudomonas aeruginosa [14] = test: Antibacterial activity against Pseudomonas aeruginosa NCTC13437 measured after overnight incubation by microbroth dilution method; type: functional; how it was run: as §3
Enterococcus faecium = test: Antibacterial activity against Enterococcus faecium NCTC12204 assessed as generation of drug resistance at 2 times MIC measured after 48 hrs by agar-based microbroth dilution method
Acinetobacter baumannii [15] = test: Antibacterial activity against Acinetobacter baumannii ATCC 17978 measured after overnight incubation in presence of polymyxin B nonapeptide by microbroth dilution method; type: functional
Acinetobacter baumannii [16] = test: Antibacterial activity against Acinetobacter baumannii ATCC 17978 measured after overnight incubation by microbroth dilution method; type: functional; how it was run: as §3
Staphylococcus aureus [17] = test: Antibacterial activity against methicillin resistant Staphylococcus aureus NCTC13616 measured after overnight incubation by microbroth dilution method; type: functional; how it was run: as §1
Topoisomerase IV = Topoisomerase IV (Staphylococcus aureus, UniProt P0C1S7+P0C1U9); test: Inhibition of Staphylococcus aureus topoisomerase-4 expressed in Escherichia coli assessed as relaxation of pBR322 substrate measured after 30 mins by agarose gel electrophoresis
Klebsiella pneumoniae [18] = test: Antibacterial activity against Klebsiella pneumoniae NCTC13368 measured after overnight incubation by microbroth dilution method; type: functional; how it was run: as §3
Pseudomonas aeruginosa [19] = test: Antibacterial activity against Pseudomonas aeruginosa PAO1 measured after overnight incubation in presence of phenylalanine arginine beta-naphthylamide by microbroth dilution method; type: functional; how it was run: as §3
Staphylococcus aureus [20] = test: Antibacterial activity against methicillin resistant Staphylococcus aureus NCTC13277 measured after overnight incubation by microbroth dilution method; type: functional; how it was run: as §1
Enterococcus faecalis [21] = test: Bacteriostatic activity against vancomycin resistant Enterococcus feacalis NCTC12204 at 4 times MIC measured at 0 to 24 hrs by time kill assay
Enterococcus faecalis [22] = test: Antibacterial activity against vancomycin sensitive Enterococcus faecalis NCTC775 measured after overnight incubation by microbroth dilution method; type: functional; how it was run: as §1
Escherichia coli [23] = test: Antibacterial activity against Escherichia coli NCTC12923 measured after overnight incubation in presence of polymyxin B nonapeptide by microbroth dilution method; type: functional
Klebsiella pneumoniae [24] = test: Antibacterial activity against Klebsiella pneumoniae M6 measured after overnight incubation in presence of polymyxin B nonapeptide by microbroth dilution method; type: functional
HeLa = test: Cytotoxicity again human HeLa cells measured after 24 hrs by XTT assay; type: cell-based; how it was run: as §2
Staphylococcus aureus [25] = test: Bacteriostatic activity against methicillin resistant Staphylococcus aureus NCTC13616 at 4 times MIC measured at 0 to 24 hrs by time kill assay
Acinetobacter baumannii [26] = test: Antibacterial activity against Acinetobacter baumannii AYE measured after overnight incubation in presence of polymyxin B nonapeptide by microbroth dilution method; type: functional
Klebsiella pneumoniae [27] = test: Antibacterial activity against Klebsiella pneumoniae M6 measured after overnight incubation by microbroth dilution method; type: functional; how it was run: as §3
Klebsiella pneumoniae [28] = test: Antibacterial activity against Klebsiella pneumoniae NCTC13368 measured after overnight incubation in presence of phenylalanine arginine beta-naphthylamide by microbroth dilution method; type: functional; how it was run: as §3
[29] = Inhibition of Staphylococcus aureus DNA gyrase subunit A2B2 using relaxed pBR322 DNA as substrate measured after 30 mins in presence of ATP by ethidium bromide-based gel electrophoresis
How it was run: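 Supercoiling assay with S. aureus wild-type or S84L gyrase and relaxed pBR322, with or without varying compound, at 37 °C for 30 min. The reaction was stopped with STEB and extracted with chloroform:isoamyl alcohol (24:1). The aqueous phase was run on a 1% agarose gel and the supercoiled band quantified. IC50 came from at least three independent replicates.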

Pseudomonas aeruginosa [30] = test: Antibacterial activity against Pseudomonas aeruginosa PAO1 measured after overnight incubation in presence of polymyxin B nonapeptide by microbroth dilution method; type: functional
Pseudomonas aeruginosa [31] = test: Antibacterial activity against Pseudomonas aeruginosa NCTC13437 measured after overnight incubation in presence of polymyxin B nonapeptide by microbroth dilution method; type: functional
Staphylococcus aureus [32] = test: Bactericidal activity against methicillin resistant Staphylococcus aureus NCTC13616 at 4 times MIC measured at 0 to 24 hrs by time kill assay; type: functional, organism-based
How it was run: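 Overnight cultures back-diluted to OD 0.01 in glass universals, compound added at 4 x MIC, 37 °C with shaking at 200 rpm. Sampled at 0, 2, 4, 6 and 24 h; CFU/mL counted by Miles-Misra; untreated control included.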

In the case of `Cc1c(CNC2CCC(NC(=N)N)CC2)cc(-c2ccc(Cl)cc2)n1-c1ccc(Cl)cc1` (stereo not given), the MIC (Enterococcus faecalis [1]) is reported as 16 mg/L (≈ 34 µM), the MIC (Klebsiella pneumoniae [2]) is reported as 128 mg/L and the IC50 (HEK293) is reported as 11.7 to 18.9 mg/L (≈ 24.8 to 40.2 µM). For the same compound, the MIC (Enterococcus faecalis [3]) was 4 mg/L (≈ 8.5 µM), the MIC (Escherichia coli [4]) was 8 mg/L and the MIC (Acinetobacter baumannii [5]) was 16 mg/L. It also gave an MIC (Pseudomonas aeruginosa [6]) of 64 mg/L, an MIC (Acinetobacter baumannii [7]) of 64 mg/L and an MIC (Staphylococcus aureus [8]) of 2 mg/L (≈ 4.25 µM). For the same compound, the MIC (Escherichia coli [9]) was 8 mg/L (≈ 17 µM), the IC50 (DNA gyrase) was 15.4 µM and the MIC (Pseudomonas aeruginosa [10]) was 128 mg/L (≈ 272 µM). For the same compound, the MIC (Klebsiella pneumoniae [11]) was 64 mg/L, the MIC (Acinetobacter baumannii [12]) was 64 to 128 mg/L (≈ 136 to 272 µM) and the Activity (Staphylococcus aureus [13]) was under 7.6e-08. For the same compound, the MIC (Pseudomonas aeruginosa [14]) was 16 mg/L (≈ 34 µM), the Activity (Enterococcus faecium) was under 9.4e-08 and the MIC (Acinetobacter baumannii [15]) was 16 mg/L. For the same compound, the MIC (Acinetobacter baumannii [16]) was 16 mg/L (≈ 34 µM), the MIC (Staphylococcus aureus [17]) was 2 to 4 mg/L (≈ 4.25 to 8.5 µM) and the IC50 (Topoisomerase IV) was 61.2 µM. For the same compound, the MIC (Klebsiella pneumoniae [18]) was 128 mg/L (≈ 272 µM), the MIC (Pseudomonas aeruginosa [19]) was 128 mg/L and the MIC (Staphylococcus aureus [20]) was 4 mg/L (≈ 8.5 µM). For the same compound, the Activity (Enterococcus faecalis [21]) was “Active”, the MIC (Enterococcus faecalis [22]) was 8 mg/L (≈ 17 µM) and the MIC (Escherichia coli [23]) was 4 mg/L. For the same compound, the MIC (Klebsiella pneumoniae [24]) was 64 mg/L, the IC50 (HeLa) was 11.7 to 18.9 mg/L (≈ 24.8 to 40.2 µM) and the Activity (Staphylococcus aureus [25]) was “Active”. For the same compound, the MIC (Acinetobacter baumannii [26]) was 32 mg/L, the MIC (Klebsiella pneumoniae [27]) was 32 mg/L (≈ 68 µM) and the MIC (Klebsiella pneumoniae [28]) was 128 mg/L. The IC50 [29] was 7.48 mg/L, the MIC (Pseudomonas aeruginosa [30]) was 128 mg/L and the MIC (Pseudomonas aeruginosa [31]) was 16 mg/L.
For `Cc1c(CNC2CCCCC2)cc(-c2ccc(C(C)C)cc2)n1-c1ccc(Cl)cc1`, the MIC (Enterococcus faecalis [1]) was 4 mg/L (≈ 9.5 µM), the MIC (Klebsiella pneumoniae [2]) was over 128 mg/L and the IC50 (HEK293) was 2.4 to 3 mg/L (≈ 5.7 to 7.13 µM). For the same compound, the MIC (Enterococcus faecalis [3]) was 2 mg/L (≈ 4.75 µM), the MIC (Escherichia coli [4]) was 16 mg/L and the Activity (Staphylococcus aureus [32]) was “Active”. It also gave an MIC (Acinetobacter baumannii [5]) of 8 mg/L, an MIC (Pseudomonas aeruginosa [6]) of over 128 mg/L and an MIC (Acinetobacter baumannii [7]) of 8 mg/L. It also gave an MIC (Staphylococcus aureus [8]) of 4 mg/L (≈ 9.5 µM), an MIC (Escherichia coli [9]) of over 128 mg/L and an IC50 (DNA gyrase) of 69.1 µM. For the same compound, the MIC (Pseudomonas aeruginosa [10]) was over 128 mg/L, the MIC (Klebsiella pneumoniae [11]) was over 128 mg/L and the MIC (Acinetobacter baumannii [12]) was over 128 mg/L. It also gave an Activity (Staphylococcus aureus [13]) of under 7.6e-08, an MIC (Pseudomonas aeruginosa [14]) of over 128 mg/L and an Activity (Enterococcus faecium) of under 9.4e-08. It also gave an MIC (Acinetobacter baumannii [15]) of 2 mg/L, an MIC (Acinetobacter baumannii [16]) of 32 mg/L (≈ 76 µM) and an MIC (Staphylococcus aureus [17]) of 4 mg/L (≈ 9.5 µM). The MIC (Klebsiella pneumoniae [18]) was over 128 mg/L, the MIC (Pseudomonas aeruginosa [19]) was over 128 mg/L and the MIC (Staphylococcus aureus [20]) was 4 mg/L (≈ 9.5 µM). The Activity (Enterococcus faecalis [21]) was “Active”, the MIC (Enterococcus faecalis [22]) was 4 mg/L (≈ 9.5 µM) and the MIC (Escherichia coli [23]) was 2 mg/L. For the same compound, the MIC (Klebsiella pneumoniae [24]) was 128 mg/L, the IC50 (HeLa) was 2.4 to 3 mg/L (≈ 5.7 to 7.13 µM) and the MIC (Acinetobacter baumannii [26]) was 8 mg/L. The MIC (Klebsiella pneumoniae [27]) was over 128 mg/L, the MIC (Klebsiella pneumoniae [28]) was over 128 mg/L and the MIC (Pseudomonas aeruginosa [30]) was 8 mg/L. It also gave an MIC (Pseudomonas aeruginosa [31]) of 32 mg/L.
